# In paper PMC4543588 (European journal of medicinal chemistry, 2015):
# Ends that are not written are not given here.
# Assays:
# human NMU1 = biological target: T1, human NMU1 (Homo sapiens, UniProt Q9HB89); assay: cellular calcium signaling assay, HEK293 cells expressing recombinant human NMU1; assay type: cell-based
# T1 sequence (Q9HB89 1-426): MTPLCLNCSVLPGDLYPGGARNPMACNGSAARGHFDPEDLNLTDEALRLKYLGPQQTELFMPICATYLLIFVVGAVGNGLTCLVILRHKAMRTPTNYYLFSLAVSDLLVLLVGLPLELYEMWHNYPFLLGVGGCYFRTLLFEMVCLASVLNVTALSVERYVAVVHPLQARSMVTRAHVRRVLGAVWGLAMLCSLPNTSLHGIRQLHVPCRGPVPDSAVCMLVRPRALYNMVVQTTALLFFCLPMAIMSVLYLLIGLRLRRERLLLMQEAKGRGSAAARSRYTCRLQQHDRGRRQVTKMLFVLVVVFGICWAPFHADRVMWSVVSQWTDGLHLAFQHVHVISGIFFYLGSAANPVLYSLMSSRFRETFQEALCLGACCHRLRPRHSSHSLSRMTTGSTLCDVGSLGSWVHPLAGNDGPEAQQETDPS
# In short: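 HEK293 cells stably expressing human NMU1, grown to ~90% confluence on poly-D-lysine, loaded 45 min at 37 °C with 2 μM fluo-4-AM in Krebs'-HEPES/0.1% BSA (pH 7.4), then equilibrated 5 min. Ligand added; fluorescence (ex 485/em 520 nm) read every 0.5 s. […] Four-parameter logistic fit gave EC50; Emax as % hNmU; n≥4.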
# human NMU2 = human NMU2 (Homo sapiens, UniProt Q9GZQ4); assay: cellular calcium signaling assay, HEK293 cells expressing recombinant human NMU2; assay type: cell-based
# In short: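 HEK293 cells stably expressing human NMU2 were grown to ~90% confluence on poly-D-lysine, loaded 45 min at 37 °C with 2 μM fluo-4-AM in Krebs'-HEPES-BSA (pH 7.4), then equilibrated 5 min. After ligand addition, fluorescence (ex 485/em 520 nm) was read at 0.5 s intervals. Maximal [Ca2+]i change was fitted by four-parameter logistic for EC50. Emax given as % hNmU Emax; mean ± SEM, n≥4.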
# [1] = s.c. injection ref 39; cited from earlier work
# water solubility = assay type: physicochemical
# [2] = system: lysophosphatidic acid (LPA); assay: LPA levels in plasma of chronically treated DIO mice; assay type: in vivo, mouse; details: 1603 nmoles/kg; every 2 or 4 (NM4A) or 7 days (NM4-C16) for 21 days
# In short: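 Ad libitum-fed male DIO C57BL/6 mice on a 60% kcal-fat diet (n=8/group) received s.c. vehicle or test compound in a phospholipid-based delivery system, 30 min before dark onset. Dosing was 1603 nmoles/kg every 2 or 4 days (2.2 mg/kg) or every 7 days (2.6 mg/kg) for 21 days. Plasma (100 μL) underwent solid-phase extraction and drying at 30–37 °C, then methanol reconstitution. 18:1, 18:2 and 20:4 LPA were quantified by LC-ESI-MS/MS.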
# [3] = body distribution analysis in chronically treated DIO mice; assay type: in vivo, mouse; details: 2.2 mg/kg every 2 days for 28 days
# In short: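 Male DIO C57BL/6 mice were given test compound chronically at 2.2 mg/kg (1603 nmoles/kg) every 2 days for 28 days, then killed. Organs and tissues were harvested, weighed and homogenised in 4 volumes of DMSO/ACN (1:1) with 0.1% TFA, then spun 10 min at 13000 rpm. Supernatants were analysed by triple-quadrupole LC/MS with a methylated analog as internal standard.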
# [4] = cited from earlier work
# human NMU2, sequence (Q9GZQ4 whole entry): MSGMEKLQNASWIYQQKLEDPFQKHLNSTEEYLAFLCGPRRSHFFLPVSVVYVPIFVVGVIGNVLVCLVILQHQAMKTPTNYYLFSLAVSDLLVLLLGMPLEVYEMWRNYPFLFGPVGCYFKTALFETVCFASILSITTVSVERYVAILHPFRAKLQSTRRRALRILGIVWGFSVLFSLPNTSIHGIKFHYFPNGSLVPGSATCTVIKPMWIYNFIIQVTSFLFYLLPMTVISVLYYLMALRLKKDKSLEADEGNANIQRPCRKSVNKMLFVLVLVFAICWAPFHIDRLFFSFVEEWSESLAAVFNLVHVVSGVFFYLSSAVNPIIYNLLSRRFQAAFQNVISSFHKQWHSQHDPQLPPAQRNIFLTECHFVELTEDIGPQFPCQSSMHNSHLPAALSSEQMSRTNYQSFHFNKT
Molecule,NMU1 Emax at 10 μM as % hNmU Emax (human NMU1) [% hNmU Emax],NMU2 Emax at 10 μM as % hNmU Emax (human NMU2) [% hNmU Emax],also measured
Pal-Aib -FL- N^MeF -Arg- Pro-R-N^MeN [NM35],22.9±3.8,67.0±16.5,
"NmU: endogenous peptide neuromedin U (FRVDEEFQSPFASQSRGYFLFRPRN-NH2; ends and bridges not checked; UniProt P48645 142-166, looked up)",,,half-life after subcutaneous (s.c.) injection [1]: less than 5 min
Pal-Aib -FL- Phe-N^MeR- Pro-R-N^MeN [NM31],13.8±2.0,17.9±1.5,
Pal-Aib -FL- Phe -Arg- Pro-R-Asn-Aib [NM6],40.6±2.2,60.7±12.1,
"CCCCCCCCCCCCCCCCNC(=O)CNCC(=O)NC(C)(C)C(=O)N[C@@H](Cc1ccccc1)C(=O)N[C@@H](CC(C)C)C(=O)N[C@@H](Cc1ccccc1)C(=O)N[C@@H](CCCNC(=N)N)C(=O)N1CCC[C@H]1C(=O)N[C@@H](CCCNC(=N)N)C(=O)N[C@@H](CC(N)=O)C(N)=O [NM4A, Ida^NHPal-Aib -FL- Phe -Arg- Pro-R-Asn]",,,water solubility (water solubility): limited water solubility; plasma levels of LPA [2]: does not increase plasma levels of LPA; body distribution [3]: highest content of NM4A was detected in the plasma
X(C-Ahx -FL- Phe -Arg- Pro-R-Asn-Ahx-C) [NM11],33.7±0.2,60.6±11.6,
X(C-Ahx -FL- Phe -Arg- Oic-R-Asn-Ahx-C) [NM12],30.00±6.0,70.0±6.0,
Pal-Aib -FL- α^MeF -Arg- Pro-R-N^MeN [NM36],15.9±6.6,28.6±7.9,
semaglutide,,,plasma half-life [4]: 160 h
Pal-Aib -FL- Phe-N^MeR- Pro-R-N^MeN [NM34],19.6±3.2,18.4±3.2,
Pal-Aib -FL- α^MeF -Arg- Pro-R-N^MeN [NM33],20.6±1.9,19.2±2.0,
X(C-Ahx -FL- Phe -Arg- Tic-R-Asn-Ahx-C) [NM13],60.4±13.8,39.3±8.8,
Pal-Aib -FL- N^MeF -Arg- Pro-R-N^MeN [NM32],19.1±1.2,15.2±3.8,
